Results: ChEMBL document CHEMBL4261489, “Quantitative measurement of intracellular HDAC1/2 drug occupancy using a trans-cyclooctene largazole thiol probe” (Medchemcomm, 2017)
Activity calls are given as the source filed them. The rule behind the calls is not given here.

What was measured:
[1] = target: T1, Histone deacetylase 2 (Homo sapiens, UniProt Q92769)
[2] = target: T1, Histone deacetylase 2; assay: Binding affinity to HDAC2 in human CD34positive cell-derived erythroid progenitor cells measured up to 120 mins by tetrazine-PEG4-biotin-based SDS-PAGE/immunoblot analysis
[3] = target: T2, Histone deacetylase 1 (Homo sapiens, UniProt Q13547); assay: Inhibition of C-terminal FLAG/His-tagged full length recombinant human HDAC1 expressed in baculovirus infected Sf9 insect cells using HDAC substrate 3 after 30 mins by fluorescence assay
T2 sequence (Q13547 whole entry): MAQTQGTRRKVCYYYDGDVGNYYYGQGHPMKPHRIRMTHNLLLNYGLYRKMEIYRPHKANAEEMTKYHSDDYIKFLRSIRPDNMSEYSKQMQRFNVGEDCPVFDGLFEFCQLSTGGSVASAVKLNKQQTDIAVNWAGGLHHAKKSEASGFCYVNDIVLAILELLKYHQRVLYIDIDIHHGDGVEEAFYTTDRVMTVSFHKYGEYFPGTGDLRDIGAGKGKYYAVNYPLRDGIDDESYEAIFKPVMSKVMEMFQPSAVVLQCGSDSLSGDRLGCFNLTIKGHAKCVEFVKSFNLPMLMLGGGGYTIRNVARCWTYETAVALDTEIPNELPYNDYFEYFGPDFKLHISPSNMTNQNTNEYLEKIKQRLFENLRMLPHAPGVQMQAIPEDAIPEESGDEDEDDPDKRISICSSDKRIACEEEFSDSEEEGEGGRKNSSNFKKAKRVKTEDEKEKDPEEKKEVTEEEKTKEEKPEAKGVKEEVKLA
Outline: (§1)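 Fluorogenic deacetylation was run at 37 °C for 30 min in HEPES pH 7.5 buffer with NaCl, KCl, Tween 20, TCEP and BSA. Enzyme and substrate were: HDAC1 10 ng, HDAC2 5 ng or HDAC3 2 ng with 10 µM substrate 3; HDAC8 10 ng with 2 µM class 2a substrate 1. Compound ran at 0.001–10000 nM. Developer was added for 20 min at RT and fluorescence read at Ex360/Em460.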

[4] = Apparent permeability of the compound; format: ADME; conditions: not told
[5] = target: T1, Histone deacetylase 2; assay: Binding affinity to HDAC2 in human CD34positive cell-derived erythroid progenitor cells up to 3 uM by tetrazine-PEG4-biotin-based SDS-PAGE/immunoblot analysis
[6] = target: T2, Histone deacetylase 1; assay: Competitive binding affinity to HDAC1 in human CD34positive cell-derived erythroid progenitor cells in presence of largazole thiol by tetrazine-PEG4-biotin-based SDS-PAGE/immunoblot analysis
Outline: (§2)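 Mobilized peripheral blood CD34+ cells were expanded 7 days with CC100 cytokines, then 4 days in erythroid medium (SCF, IL-3, EPO, dexamethasone, β-estradiol). Cells got DMSO or 1–100 nM inhibitor (37 °C, 2 h or 24 h), then 3 μM TCO largazole thiol for 10 min. Lysates were clicked with 50 μM tetrazine-PEG4-biotin, pulled down on streptavidin and immunoblotted for HDAC1/2. Occupancy versus vehicle gave OC50 by sigmoidal fit.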

[7] = target: Histone deacetylase 3/Nuclear receptor corepressor 2 (HDAC3/NCoR2) (Homo sapiens, UniProt O15379); assay: Inhibition of C-terminal His-tagged full length recombinant human HDAC3/N-terminal GST-tagged NCOR2 (395 to 489 residues) expressed in baculovirus infected Sf9 insect cells using HDAC substrate 3 after 30 mins by fluorescence assay
Histone deacetylase 3/Nuclear receptor corepressor 2 (HDAC3/NCoR2), sequence (O15379 whole entry, the tested form may be a part): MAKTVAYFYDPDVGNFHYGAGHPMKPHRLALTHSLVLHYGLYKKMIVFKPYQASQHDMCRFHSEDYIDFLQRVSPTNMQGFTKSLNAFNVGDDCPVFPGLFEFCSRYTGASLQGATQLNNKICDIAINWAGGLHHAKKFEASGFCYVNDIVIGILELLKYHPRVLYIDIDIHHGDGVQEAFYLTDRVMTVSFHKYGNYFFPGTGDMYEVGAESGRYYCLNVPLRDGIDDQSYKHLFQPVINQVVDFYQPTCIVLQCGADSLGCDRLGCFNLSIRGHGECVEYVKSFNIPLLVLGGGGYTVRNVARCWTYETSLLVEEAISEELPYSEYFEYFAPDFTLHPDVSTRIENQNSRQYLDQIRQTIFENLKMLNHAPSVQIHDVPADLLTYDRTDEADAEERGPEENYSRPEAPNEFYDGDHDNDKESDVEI
Histone deacetylase 3/Nuclear receptor corepressor 2 (HDAC3/NCoR2), sequence (Q9Y618 whole entry, further chain, the tested form may be a part): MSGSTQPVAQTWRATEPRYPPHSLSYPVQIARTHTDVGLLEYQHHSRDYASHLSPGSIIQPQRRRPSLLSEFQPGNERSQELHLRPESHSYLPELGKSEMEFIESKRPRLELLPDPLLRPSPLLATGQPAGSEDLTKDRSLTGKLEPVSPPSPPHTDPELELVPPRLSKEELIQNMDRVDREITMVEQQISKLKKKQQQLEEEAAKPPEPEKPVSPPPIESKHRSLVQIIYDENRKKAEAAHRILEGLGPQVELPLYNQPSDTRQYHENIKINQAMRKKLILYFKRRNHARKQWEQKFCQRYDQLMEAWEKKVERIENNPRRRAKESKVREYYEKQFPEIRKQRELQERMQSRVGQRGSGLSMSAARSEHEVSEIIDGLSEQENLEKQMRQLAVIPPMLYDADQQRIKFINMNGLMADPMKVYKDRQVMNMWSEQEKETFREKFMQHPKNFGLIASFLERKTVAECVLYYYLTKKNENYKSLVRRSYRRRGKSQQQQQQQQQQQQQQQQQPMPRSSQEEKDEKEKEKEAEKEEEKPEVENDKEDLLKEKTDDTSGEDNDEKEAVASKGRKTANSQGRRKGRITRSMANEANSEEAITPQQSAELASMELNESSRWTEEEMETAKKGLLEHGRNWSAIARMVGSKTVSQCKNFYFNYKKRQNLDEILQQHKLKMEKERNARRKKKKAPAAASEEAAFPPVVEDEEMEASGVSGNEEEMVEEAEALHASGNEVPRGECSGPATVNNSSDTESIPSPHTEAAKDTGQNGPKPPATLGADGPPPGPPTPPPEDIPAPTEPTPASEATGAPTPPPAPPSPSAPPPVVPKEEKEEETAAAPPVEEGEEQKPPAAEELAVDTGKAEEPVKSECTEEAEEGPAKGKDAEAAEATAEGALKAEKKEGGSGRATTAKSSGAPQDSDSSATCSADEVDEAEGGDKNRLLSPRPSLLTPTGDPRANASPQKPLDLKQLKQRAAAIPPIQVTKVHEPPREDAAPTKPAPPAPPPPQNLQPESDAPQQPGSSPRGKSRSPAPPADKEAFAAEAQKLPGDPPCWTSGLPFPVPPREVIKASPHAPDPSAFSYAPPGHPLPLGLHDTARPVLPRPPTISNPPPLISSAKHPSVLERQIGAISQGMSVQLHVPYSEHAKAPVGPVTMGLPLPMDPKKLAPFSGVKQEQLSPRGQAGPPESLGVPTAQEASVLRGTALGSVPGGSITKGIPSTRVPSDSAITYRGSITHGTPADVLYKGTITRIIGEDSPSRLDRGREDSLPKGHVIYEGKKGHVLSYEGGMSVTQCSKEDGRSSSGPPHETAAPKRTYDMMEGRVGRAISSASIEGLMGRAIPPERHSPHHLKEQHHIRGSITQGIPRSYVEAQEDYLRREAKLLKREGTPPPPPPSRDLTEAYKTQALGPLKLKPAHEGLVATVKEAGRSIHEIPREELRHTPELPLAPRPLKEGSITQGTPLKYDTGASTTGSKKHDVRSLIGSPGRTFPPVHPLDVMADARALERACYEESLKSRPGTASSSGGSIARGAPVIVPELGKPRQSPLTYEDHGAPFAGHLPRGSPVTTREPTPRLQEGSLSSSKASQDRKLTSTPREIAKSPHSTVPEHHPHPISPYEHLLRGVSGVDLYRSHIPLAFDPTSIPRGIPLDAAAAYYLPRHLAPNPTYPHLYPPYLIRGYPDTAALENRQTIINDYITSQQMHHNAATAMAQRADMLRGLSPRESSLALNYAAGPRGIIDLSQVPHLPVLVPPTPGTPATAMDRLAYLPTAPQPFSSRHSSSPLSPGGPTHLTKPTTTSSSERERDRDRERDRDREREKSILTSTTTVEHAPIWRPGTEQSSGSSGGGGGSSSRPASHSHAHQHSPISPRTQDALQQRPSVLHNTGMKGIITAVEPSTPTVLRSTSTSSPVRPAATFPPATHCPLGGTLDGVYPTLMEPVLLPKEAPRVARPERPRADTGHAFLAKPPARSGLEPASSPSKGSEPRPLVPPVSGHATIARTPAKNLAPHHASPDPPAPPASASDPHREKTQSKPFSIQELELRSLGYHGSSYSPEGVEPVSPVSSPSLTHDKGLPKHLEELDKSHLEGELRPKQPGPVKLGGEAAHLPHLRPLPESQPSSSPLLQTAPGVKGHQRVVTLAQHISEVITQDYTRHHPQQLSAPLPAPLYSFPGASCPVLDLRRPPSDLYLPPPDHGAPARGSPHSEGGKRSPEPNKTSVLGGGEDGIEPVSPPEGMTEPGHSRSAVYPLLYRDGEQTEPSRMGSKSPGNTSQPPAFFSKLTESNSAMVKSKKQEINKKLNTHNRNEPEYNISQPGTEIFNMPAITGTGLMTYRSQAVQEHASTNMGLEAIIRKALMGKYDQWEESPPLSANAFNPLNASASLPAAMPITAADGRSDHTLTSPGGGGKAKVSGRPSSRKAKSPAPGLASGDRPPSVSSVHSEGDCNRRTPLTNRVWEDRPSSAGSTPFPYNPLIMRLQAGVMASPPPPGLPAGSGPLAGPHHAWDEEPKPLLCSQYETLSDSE
Outline: as §1

[8] = target: T1, Histone deacetylase 2; assay: Competitive binding affinity to HDAC2 in human CD34positive cell-derived erythroid progenitor cells in presence of largazole thiol by tetrazine-PEG4-biotin-based SDS-PAGE/immunoblot analysis
Outline: as §2

[9] = target: T3, Histone deacetylase 8 (Homo sapiens, UniProt Q9BY41); assay: Inhibition of C-terminal His-tagged full length recombinant human HDAC8 expressed in baculovirus infected Sf9 insect cells using HDAC class 2a substrate 1 after 30 mins by fluorescence assay
T3 sequence (Q9BY41 whole entry): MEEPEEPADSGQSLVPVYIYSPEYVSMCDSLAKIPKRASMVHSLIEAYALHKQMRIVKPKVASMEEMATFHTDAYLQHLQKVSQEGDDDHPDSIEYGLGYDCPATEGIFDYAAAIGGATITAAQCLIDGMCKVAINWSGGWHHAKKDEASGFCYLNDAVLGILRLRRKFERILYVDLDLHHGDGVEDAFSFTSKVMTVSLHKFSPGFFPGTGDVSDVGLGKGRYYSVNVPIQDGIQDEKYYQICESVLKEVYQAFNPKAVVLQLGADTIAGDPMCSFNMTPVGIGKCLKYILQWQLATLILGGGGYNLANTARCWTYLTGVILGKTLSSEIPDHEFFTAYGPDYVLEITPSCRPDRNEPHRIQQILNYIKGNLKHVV
Outline: as §1

[10] = target: T1, Histone deacetylase 2; assay: Inhibition of C-terminal FLAG or His-tagged full length recombinant human HDAC2 expressed in baculovirus infected Sf9 insect cells using HDAC substrate 3 after 30 mins by fluorescence assay
Outline: as §1

[11] = target: T2, Histone deacetylase 1; assay: Binding affinity to HDAC1 in human CD34positive cell-derived erythroid progenitor cells up to 3 uM by tetrazine-PEG4-biotin-based SDS-PAGE/immunoblot analysis
[12] = target: Histone deacetylase 3 (Homo sapiens) (UniProt O15379); assay: Binding affinity to HDAC3 in human CD34positive cell-derived erythroid progenitor cells by tetrazine-PEG4-biotin-based SDS-PAGE/immunoblot analysis
Histone deacetylase 3 (Homo sapiens), sequence (O15379 whole entry): as the sequence (O15379 whole entry, the tested form may be a part) above

[13] = target: T2, Histone deacetylase 1; assay: Binding affinity to HDAC1 in human CD34positive cell-derived erythroid progenitor cells measured up to 120 mins by tetrazine-PEG4-biotin-based SDS-PAGE/immunoblot analysis

T1 sequence (Q92769 whole entry): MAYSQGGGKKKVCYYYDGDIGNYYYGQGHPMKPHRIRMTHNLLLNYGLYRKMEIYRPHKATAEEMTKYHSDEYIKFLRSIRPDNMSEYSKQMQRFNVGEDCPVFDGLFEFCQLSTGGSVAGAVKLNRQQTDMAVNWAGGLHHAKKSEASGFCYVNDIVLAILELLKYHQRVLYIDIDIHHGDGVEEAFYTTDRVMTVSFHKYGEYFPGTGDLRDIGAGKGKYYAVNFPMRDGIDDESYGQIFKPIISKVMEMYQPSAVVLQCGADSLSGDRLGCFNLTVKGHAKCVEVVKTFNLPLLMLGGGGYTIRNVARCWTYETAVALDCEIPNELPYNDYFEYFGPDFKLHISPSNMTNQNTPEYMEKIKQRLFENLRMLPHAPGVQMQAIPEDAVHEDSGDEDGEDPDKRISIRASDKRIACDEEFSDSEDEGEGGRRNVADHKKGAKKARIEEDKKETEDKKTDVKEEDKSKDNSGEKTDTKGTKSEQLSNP

Occ50 [1] [nM] | Activity [2] | IC50 [3] [nM] | Papp [4] [×10⁻⁶ cm/s] | Activity [5] | Activity [6] | IC50 [7] [nM] | Activity [8] | IC50 [9] [nM] | IC50 [10] [nM] | Activity [11] | Activity [12] | Activity [13] | SMILES
3 |  |  |  |  |  |  |  |  |  |  |  |  | O=C(/C=C/c1ccc(CN(CCO)CCc2c[nH]c3ccccc23)cc1)NO
 | Active | 1.9 | 3.23 | Active | Active | 1.1 | Active | 1110 | 6.6 | Active | inactive | Active | C[C@@]12CSC(=N1)c1csc(n1)CNC(=O)C[C@@H](/C=C/CCS)OC(=O)[C@H](CCCCNC(=O)O[C@@H]1CC/C=C/CCC1)NC2=O
